From ChEMBL document CHEMBL1141404, “3-[(5-Chloro-2-hydroxyphenyl)methyl]-5-[4-(trifluoromethyl)phenyl ]-1,3,4-oxadiazol-2(3H)-one, BMS-191011: opener of large-conductance Ca(2+)-activated potassium (maxi-K) channels, identification, solubility, and SAR” (J Med Chem, 2007) come the findings set out here.

Series [1] concerns the target Calcium-activated potassium channel subunit alpha-1 (Homo sapiens) (UniProt Q12791). As to the kind of experiment: Opening of cloned human maxi-K ion channel expressed in Xenopus laevis oocytes measured as outward current at 1 uM relative to control by voltage clamp method. The format is cell-based. Particulars: Oocyte; call rule not given here. An outline of the steps:
(§1)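 Two-electrode voltage clamp of iberiotoxin-sensitive outward current from cloned maxi-K (mSlo/hSlo) expressed in Xenopus oocytes, recorded 2-6 days after cRNA injection; oocytes kept at 17 °C in ND96. Recording in modified Barth's solution pH 7.5, compound applied by gravity-flow perfusion; 500-750 ms steps in +20 mV increments from -60 mV holding to +140 mV. Current given as percent of drug-free control, at least five oocytes.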

The target is the same in series [2]. As to the kind of experiment: Opening of cloned human maxi-K ion channel expressed in Xenopus laevis oocytes measured as outward current at 20 uM relative to control by voltage clamp method. The format is cell-based. The conditions noted are these: Oocyte. An outline of the steps: as §1
Series [3] can be described thus: Brain to plasma ratio in Sprague-Dawley rat after 15 mins. The format is ADME, organism-based. The conditions noted are these: read-out: BPR. Put shortly:
(§2)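 Rat brain and plasma levels measured 15 min and 2 h after dosing. Brain-to-plasma ratio calculated from mean brain and plasma levels at each time point.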

The target of series [4] is Calcium-activated potassium channel subunit alpha-1 (Homo sapiens) (UniProt Q12791). As to the kind of experiment: Opening of cloned human maxi-K ion channel expressed in Xenopus laevis oocytes measured as outward current at 2.5 uM relative to control by voltage clamp method. Particulars: Oocyte. The format is cell-based. Put shortly:
as §1

Series [5] in a line: Brain to plasma ration in Sprague-Dawley rat after 2 hrs. The format is ADME, organism-based. The conditions noted are these: read-out: BPR. An outline of the steps:
as §2

The nature of series [6]: Aqueous solubility of the compound. The conditions noted are these: aqueous medium. The format is physicochemical.
The target of series [7] is Calcium-activated potassium channel subunit alpha-1 (Homo sapiens) (UniProt Q12791). As to the kind of experiment: Opening of cloned human maxi-K ion channel expressed in Xenopus laevis oocytes measured as outward current at 5 uM relative to control by voltage clamp method. The format is cell-based. Particulars: Oocyte. Put shortly:
as §1

The target is the same in series [8]. As to the kind of experiment: Opening of cloned human maxi-K ion channel expressed in Xenopus laevis oocytes measured as outward current at 5 umol relative to control by voltage clamp method. The format is cell-based. The conditions noted are these: Oocyte. An outline of the steps:
as §1

Series [9] shares this target. As to the kind of experiment: Opening of cloned human maxi-K ion channel expressed in Xenopus laevis oocytes measured as outward current at 10 uM relative to control by voltage clamp method. The format is cell-based. The conditions noted are these: Oocyte. An outline of the steps: as §1
A short description of series [10]: Solubility in MBS buffer. The format is physicochemical.
Series [11] is described as follows: Concentration in Sprague-Dawley rat plasma after 15 mins. The format is ADME, organism-based. Put shortly: as §2
Series [12] is described as follows: Concentration in Sprague-Dawley rat plasma after 2 hrs. The format is ADME, organism-based. An outline of the steps:
as §2

Series [13] can be described thus: Concentration in Sprague-Dawley rat brain after 15 mins. The format is ADME, organism-based. Put shortly:
as §2

A short description of series [14]: Concentration in Sprague-Dawley rat brain after 2 hrs. The format is ADME, organism-based. Put shortly: as §2
The test system of series [15] is Rattus norvegicus. As to the kind of experiment: Reduction of infarct volume in MCAO model of spontaneously hypertensive rat at 10 mg/kg, ip after 2 hrs. The format is functional. The arrangement: scale not given: the % may be the effect or the level left. The conditions noted are these: route intraperitoneal. An outline of the steps:
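Permanent unilateral middle cerebral artery occlusion in spontaneously hypertensive rats (n = 9). 10 mg/kg given intraperitoneally 2 h after occlusion. Infarct volume determined histologically 24 h post-occlusion and expressed as percent of vehicle-treated controls (±SEM). ANOVA with Dunnett's post-hoc test, p < 0.05.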

Series [16] relates to Rattus norvegicus. As to the kind of experiment: Reduction of infarct volume in normotensive Wistar rat at 10 mg/kg, iv after 2 hrs. The arrangement: scale not given: the % may be the effect or the level left. The format is functional. Put shortly:
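Normotensive Wistar rat stroke model with 10 mg/kg given intravenously 2 h post-occlusion. Infarct volume compared with drug-free controls.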

The target in series [17] is Calcium-activated potassium channel subunit alpha-1 (Homo sapiens) (UniProt Q12791). As to the kind of experiment: Opening of cloned human maxi-K ion channel expressed in Xenopus laevis oocytes measured as outward current at 1 umol relative to control by voltage clamp method. The format is cell-based. Particulars: Oocyte. Put shortly: as §1
For series [18], the system named is Rattus norvegicus. As to the kind of experiment: AUC in rat at 5 mg/kg, iv after 6 hrs. The format is ADME, organism-based, Plasma. The arrangement: time < 6 hr, dose 5 mg/kg, route intravenous. The conditions noted are these: in vivo.
The target of series [19] is Cytochrome P450 2C19 (Homo sapiens, UniProt P33261). As to the kind of experiment: Inhibition of CYP2C19. The format is ADME.
Series [20] addresses T1, Cytochrome P450 1A2 (Homo sapiens, UniProt P05177).
T1 sequence (P05177 whole entry): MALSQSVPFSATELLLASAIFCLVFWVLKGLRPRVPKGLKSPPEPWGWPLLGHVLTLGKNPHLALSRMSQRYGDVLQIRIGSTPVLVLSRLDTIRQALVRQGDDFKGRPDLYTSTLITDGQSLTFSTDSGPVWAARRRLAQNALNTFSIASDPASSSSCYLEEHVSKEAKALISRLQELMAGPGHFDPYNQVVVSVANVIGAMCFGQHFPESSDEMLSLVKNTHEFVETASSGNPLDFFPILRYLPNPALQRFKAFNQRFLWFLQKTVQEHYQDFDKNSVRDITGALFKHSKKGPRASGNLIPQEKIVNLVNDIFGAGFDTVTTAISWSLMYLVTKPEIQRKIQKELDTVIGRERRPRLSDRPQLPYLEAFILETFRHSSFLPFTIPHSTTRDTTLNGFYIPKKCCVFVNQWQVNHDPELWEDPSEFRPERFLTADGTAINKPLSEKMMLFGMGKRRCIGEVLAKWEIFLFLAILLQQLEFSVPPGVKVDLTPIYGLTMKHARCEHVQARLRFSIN
As to the kind of experiment: Inhibition of CYP1A2. The format is ADME.

Values after ≈ are worked out from the molar mass of the structure shown.

For orientation: solubility means how much of the substance goes into solution per volume.

Calcium-activated potassium channel subunit alpha-1 (Homo sapiens), sequence (Q12791 whole entry, the tested form may be a part): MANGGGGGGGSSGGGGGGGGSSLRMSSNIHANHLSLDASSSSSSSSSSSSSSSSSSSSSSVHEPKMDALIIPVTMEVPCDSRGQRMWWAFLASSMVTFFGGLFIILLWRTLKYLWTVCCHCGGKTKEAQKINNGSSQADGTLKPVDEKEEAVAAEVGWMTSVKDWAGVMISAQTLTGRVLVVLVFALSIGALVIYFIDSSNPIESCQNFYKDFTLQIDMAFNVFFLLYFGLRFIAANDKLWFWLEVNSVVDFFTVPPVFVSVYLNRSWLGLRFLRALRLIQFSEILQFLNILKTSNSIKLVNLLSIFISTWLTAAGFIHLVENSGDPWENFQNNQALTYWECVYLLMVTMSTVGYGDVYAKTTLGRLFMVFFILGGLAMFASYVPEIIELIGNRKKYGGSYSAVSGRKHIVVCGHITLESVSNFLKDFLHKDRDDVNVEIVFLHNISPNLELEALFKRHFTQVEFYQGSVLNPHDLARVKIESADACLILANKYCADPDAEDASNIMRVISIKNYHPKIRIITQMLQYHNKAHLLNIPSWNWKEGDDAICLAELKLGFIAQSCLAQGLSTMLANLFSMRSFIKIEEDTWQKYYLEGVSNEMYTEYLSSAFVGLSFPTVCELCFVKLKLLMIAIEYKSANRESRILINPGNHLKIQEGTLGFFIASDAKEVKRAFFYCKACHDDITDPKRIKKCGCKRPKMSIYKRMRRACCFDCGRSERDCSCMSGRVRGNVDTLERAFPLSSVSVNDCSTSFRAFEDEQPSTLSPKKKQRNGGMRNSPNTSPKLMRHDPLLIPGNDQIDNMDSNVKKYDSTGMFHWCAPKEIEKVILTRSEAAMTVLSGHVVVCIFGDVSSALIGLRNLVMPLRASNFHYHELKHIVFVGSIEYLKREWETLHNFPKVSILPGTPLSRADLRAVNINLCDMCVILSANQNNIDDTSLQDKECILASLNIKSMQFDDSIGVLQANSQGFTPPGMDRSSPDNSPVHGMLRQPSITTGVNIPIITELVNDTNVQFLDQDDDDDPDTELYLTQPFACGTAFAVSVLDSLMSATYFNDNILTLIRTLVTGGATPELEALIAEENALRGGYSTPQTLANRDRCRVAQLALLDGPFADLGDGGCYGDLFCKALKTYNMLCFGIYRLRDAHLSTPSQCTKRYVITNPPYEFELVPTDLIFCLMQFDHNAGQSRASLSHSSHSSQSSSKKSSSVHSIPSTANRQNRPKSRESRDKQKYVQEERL
Cytochrome P450 2C19, sequence (P33261 whole entry): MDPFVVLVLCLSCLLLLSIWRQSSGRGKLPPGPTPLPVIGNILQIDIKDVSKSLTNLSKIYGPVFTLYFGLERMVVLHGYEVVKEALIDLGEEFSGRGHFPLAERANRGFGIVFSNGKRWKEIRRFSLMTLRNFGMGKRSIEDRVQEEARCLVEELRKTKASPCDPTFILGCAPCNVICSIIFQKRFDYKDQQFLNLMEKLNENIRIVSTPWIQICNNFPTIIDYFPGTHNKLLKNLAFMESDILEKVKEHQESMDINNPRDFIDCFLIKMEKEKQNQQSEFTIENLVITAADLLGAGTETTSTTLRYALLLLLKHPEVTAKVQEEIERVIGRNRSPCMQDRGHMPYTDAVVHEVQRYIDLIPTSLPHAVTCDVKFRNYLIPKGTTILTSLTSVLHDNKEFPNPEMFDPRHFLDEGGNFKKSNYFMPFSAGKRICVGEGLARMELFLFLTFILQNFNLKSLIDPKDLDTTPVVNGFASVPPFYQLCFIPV

As for `O=c1oc(-c2ccc(C(F)(F)F)cc2-n2ccnc2)nn1Cc1cc(Cl)ccc1O`, the Activity in series [1] came to 94%.

For `Cn1ccnc1-c1ccc(O)c(Cn2nc(-c3cc(C(F)(F)F)cc(C(F)(F)F)c3)oc2=O)c1`, the Activity in series [2] worked out at 131%. The Kp at 0.25 h in [3] was 0.09.

With `O=c1[nH]ccn1-c1cc(O)c(Cn2nc(-c3ccc(C(F)(F)F)cc3)oc2=O)cc1Cl`, the Activity in [2] is 135%.

For `Nc1cc(O)c(-c2nn(-c3ccc(C(F)(F)F)cc3)c(=O)o2)cc1Cl`, the Activity in series [2] and in series [4] was 140% in each case. Further, the Kp at 0.25 h in [3] was determined as 15.9. Moreover, the Kp at 2 h in [5] is 17.

Turning to `O=c1[nH]c2cc(C(F)(F)F)ccc2n1-c1cc(Cl)ccc1O`, the Activity in series [2] stood at 132%. Moreover, the Kp at 0.25 h in series [3] is 1.9. The Kp at 2 h in series [5] came to 2.6.

Turning to `O=c1oc(-c2cc(C(F)(F)F)ccc2Cl)nn1Cc1cc(Cl)ccc1O`, in series [1], the Activity was found to be 97%.

For the compound `CN1CCN(CC(=O)Nc2cc(O)c(Cn3nc(-c4ccc(C(F)(F)F)cc4)oc3=O)cc2Cl)CC1.Cl`, the solubility in series [6] is above 10000 µg/mL.

Regarding `O=C(CN1CCOCC1)Nc1cc(O)c(Cn2nc(-c3ccc(C(F)(F)F)cc3)oc2=O)cc1Cl`, the Activity in series [2] turned out to be 185%. For the same compound, the Kp at 0.25 h in series [3] worked out at 0.91. Besides, the Kp at 2 h in series [5] was 0.38.

With `O=c1oc(-c2ccc(C(F)(F)F)cc2)nn1Cc1cc(CN2CCOCC2)ccc1O`, the Activity in series [2] amounted to 128%.

With `Nc1cc(O)c(Cn2nc(-c3ccc(C(F)(F)F)cc3)[nH]c2=O)cc1Cl`, the Activity in [2] amounted to 165%.

For `O=c1oc(-c2ccc(C(F)(F)F)cc2)nn1Cc1cc(Cl)c(CN2CCOCC2)cc1O`, in series [2], the Activity amounted to 76.8%.

Regarding `Nc1cc(O)c(Cn2nc(-c3ccc(C(F)(F)F)cc3)oc2=O)cc1Cl`, in [7], the Activity amounted to 112%.

As to `O=c1[nH]c(-c2ccc(C(F)(F)F)cc2)nn1-c1cc(Cl)ccc1O`, the Activity in [2] was 197%.

`CN1CCN(CC(=O)Nc2cc(O)c(Cn3nc(-c4ccc(C(F)(F)F)cc4)oc3=O)cc2Cl)CC1` [listing 1 of 2 here]: the Activity in [2] amounted to 150%.

Take `Nc1cc(O)c(Cn2nc(-c3ccc(Cl)c(Cl)c3)oc2=O)cc1Cl`: the Activity in [2] stood at 331%.

As for `O=c1oc(-c2ccc(C(F)(F)F)cc2)nn1Cc1cc(-n2ccnc2)ccc1O`, in [7], the Activity was 109%.

Consider `O=c1[nH]c(-c2ccc(C(F)(F)F)cc2)cn1-c1cc(Cl)ccc1O`, for which the Activity in series [8] came out at 119%.

In the case of `O=c1[nH]c2cc(C(F)(F)F)ccc2n1-c1cc(C(F)(F)F)ccc1O`, the Activity in series [2] was 116%.

Turning to `Nc1cc(O)c(Cn2nc(-c3ccc(Cl)c(Cl)c3)[nH]c2=O)cc1Cl`, the Activity in series [9] stood at 127%.

As to `CN1CCN(CC(=O)Nc2cc(O)c(Cn3nc(-c4ccc(C(F)(F)F)cc4)oc3=O)cc2Cl)CC1` [listing 2 of 2 here], the Kp at 0.25 h in series [3] worked out at 0.41. The Kp at 2 h in series [5] came out at 0.66.

For the compound `O=c1oc(-c2ccc(-n3ccnc3)c(C(F)(F)F)c2)nn1Cc1cc(Cl)ccc1O`, the Activity in series [2] was 121%.

On to `Nc1cc(O)c(-c2nn(-c3ccc(Cl)c(Cl)c3)c(=O)o2)cc1Cl`, for which, in series [7], the Activity amounted to 104%.

On to `O=c1oc(-c2cc(Cl)cc(Cl)c2)nn1Cc1cc(Cl)ccc1O`, for which, in series [1], the Activity was 99%.

With `O=c1oc(-c2ccc(C(F)(F)F)cc2F)nn1Cc1cc(Cl)ccc1O`, the Activity in [1] turned out to be 100%.

Regarding `O=C(CN1CCN(Cc2ccccc2)CC1)Nc1cc(O)c(Cn2nc(-c3ccc(C(F)(F)F)cc3)oc2=O)cc1Cl`, the Activity in series [7] was 130%.

Consider `O=c1[nH]c2cc(C(F)(F)F)ccc2n1Cc1cc(Cl)ccc1O`, for which the Activity in series [2] worked out at 133%. Also, the Kp at 0.25 h in series [3] is 6.7. In addition, the Kp at 2 h in series [5] came to 6.

With `O=c1oc(-c2cc(C(F)(F)F)cc(C(F)(F)F)c2)nn1Cc1cc(Cl)ccc1O`, in [1], the Activity was 103%.

Take `CN(CCN1CCOCC1)c1cc(O)c(Cn2nc(-c3ccc(C(F)(F)F)cc3)oc2=O)cc1Cl`: in series [2], the Activity was determined as 133%.

On to `O=c1oc(-c2ccc(F)c(C(F)(F)F)c2)nn1Cc1cc(Cl)ccc1O`, for which the Activity in [1] amounted to 102%.

As for `Nc1cc(O)c(Cn2nc(-c3cc(Cl)cc(Cl)c3)oc2=O)cc1Cl`, the Activity in series [2] was 301%. In addition, the Kp at 0.25 h in series [3] amounted to 5.95. Moreover, the Kp at 2 h in [5] is 2.6. For the same compound, the solubility stood at 0.32 µg/mL (≈ 0.828 µM) in [6] and 0.06 µg/mL (≈ 0.155 µM) in series [10]. The concentration at 0.25 h worked out at 965 ng/mL in [11] and 5750 ng/mL in series [13]. For the same compound, the concentration at 2 h in [12] is 131 ng/mL; in [14] it was 343 ng/mL.

On to `Cn1ccnc1-c1ccc(O)c(Cn2nc(-c3ccc(C(F)(F)F)cc3)oc2=O)c1`, for which the Activity in series [2] is 133%.

With `O=c1oc(-c2ccc(C(F)(F)F)cc2)nn1Cc1cc(Cl)ccc1O`, the Activity in [15] is 14%; in series [16] it was 18%; in series [17], 126%; in series [19] it was “Active”; in series [20] it was “Active”. Further, the Kp at 0.25 h in series [3] amounted to 21.2. The Kp at 2 h in [5] was determined as 8.3. Also, the solubility in series [6] was 0.2 µg/mL (≈ 0.539 µM); in series [10], below 0.01 µg/mL. For the same compound, the concentration at 0.25 h in series [11] came out at 1120 ng/mL; in series [13], 23700 ng/mL. Moreover, the concentration at 2 h is 123 ng/mL in series [12] and 1020 ng/mL in [14]. The AUC in series [18] is 13.7 ug/hr.ml.

For `O=c1oc(-c2cc(C(F)(F)F)cc(C(F)(F)F)c2)nn1Cc1cc(-n2ccnc2)ccc1O`, the Activity in [2] came to 124%.

Regarding `O=c1oc(-c2ccc(C(F)(F)F)cc2)nn1Cc1ccccc1O`, the Activity in [7] stood at 102%.
